One block for each compound: values may come before it. Active and inactive are the calls of the source. No cut-off for these calls is given here.
What was measured:
[1] = tested on: BGC-823; experiment: Induction of NO release in human BGC823 cells at 100 uM incubated for 1 hr by Griess assay; assay type: functional
Method in brief: (§1)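 Cells exposed to 100 μM compound; the methods give 150 min, the results text 1 h. Cell lysates mixed with Griess reagent 10 min at 37 °C, absorbance read at 540 nm. Nitrite quantified against a sodium nitrite standard curve; 0.4% DMSO-treated cells gave background. Mean ± SD of three independent experiments.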

[2] = tested on: Bel-7402; experiment: Induction of NO release in human Bel7402 cells at 100 uM incubated for 1 hr by Griess assay; assay type: functional; method in brief: as §1
[3] = Antiproliferative activity against human BGC823 cells after 72 hrs by MTT assay; assay type: functional, cell-based; conditions: BGC-823, 72 h
Method in brief: (§2)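 Cells pre-incubated 24 h at 37 °C, 5% CO2, then exposed to compounds for 72 h. MTT (5 mg/mL solution) added for a further 4 h, formazan dissolved in DMSO, OD read at 570 nm. Negative reference 0.1% DMSO; evodiamine and 5-Fu as positive references. IC50 is the concentration inhibiting 50% of growth; mean ± SD of three independent experiments.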

[4] = tested on: A549; experiment: Antiproliferative activity against human A549 cells after 72 hrs by MTT assay; assay type: functional, cell-based; conditions: A549, 72 h; method in brief: as §2
[5] = Antiproliferative activity against human Bel7402 cells after 72 hrs by MTT assay; assay type: functional, cell-based; conditions: Bel-7402, 72 h; method in brief: as §2
[6] = tested on: L02; experiment: Induction of NO release in human L02 cells at 100 uM incubated for 1 hr by Griess assay; assay type: functional; method in brief: as §1
[7] = Antiproliferative activity against human L02 cells after 72 hrs by MTT assay; assay type: cell-based; conditions: L02, 72 h; method in brief: as §2
[8] = tested on: Bel-7402; experiment: Induction of mitochondrial membrane depolarization in human Bel7402 cells at 1 uM after 72 hrs by JC-1 staining based flow cytometry (reference value: 4.26%); assay type: functional
[9] = tested on: Bel-7402; experiment: Induction of apoptosis in human Bel7402 cells assessed as live cells at 3 uM after 72 hrs by Annexin V-FITC/propidium iodide staining based flow cytometry (reference value: 88.31%); assay type: functional
[10] = tested on: Bel-7402; experiment: Induction of apoptosis in human Bel7402 cells assessed as increase in caspase-8 expression at 1 to 3 uM after 72 hrs by Western blot analysis; assay type: functional, cell-based
Method in brief: (§3)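 Bel-7402 cells exposed to different doses for 72 h, lysed, and protein content determined. Lysates separated on 10% SDS-PAGE and transferred to nitrocellulose. Membranes probed with monoclonal primary antibodies, then HRP-conjugated secondary antibodies, with ECL detection.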

[11] = tested on: Bel-7402; experiment: Induction of apoptosis in human Bel7402 cells assessed as early apoptotic cells at 1 uM after 72 hrs by Annexin V-FITC/propidium iodide staining based flow cytometry (reference value: 6.66%); assay type: functional
[12] = tested on: Bel-7402; experiment: Induction of apoptosis in human Bel7402 cells assessed as necrotic cells at 3 uM after 72 hrs by Annexin V-FITC/propidium iodide staining based flow cytometry (reference value: 2.48%); assay type: functional
[13] = tested on: Bel-7402; experiment: Induction of apoptosis in human Bel7402 cells assessed as necrotic cells at 2 uM after 72 hrs by Annexin V-FITC/propidium iodide staining based flow cytometry (reference value: 2.48%); assay type: functional
[14] = tested on: Bel-7402; experiment: Induction of apoptosis in human Bel7402 cells assessed as increase in cytochrome-C level at 1 to 3 uM after 72 hrs by Western blot analysis; assay type: functional, cell-based; method in brief: as §3
[15] = Cell cycle arrest in human Bel7402 cells assessed as accumulation at G1 phase at 1 uM after 24 hrs by propidium iodide staining based flow cytometry (reference value: 43.13%); assay type: functional; conditions: Bel-7402
[16] = Induction of apoptosis in human Bel7402 cells assessed as upregulation of FAS protein expression at 1 to 3 uM after 72 hrs by Western blot analysis; assay type: functional, cell-based; conditions: Bel-7402; method in brief: as §3
[17] = Cell cycle arrest in human Bel7402 cells assessed as accumulation at G1 phase at 2 uM after 24 hrs by propidium iodide staining based flow cytometry (reference value: 43.13%); assay type: functional; conditions: Bel-7402
[18] = Cell cycle arrest in human Bel7402 cells assessed as accumulation at G1 phase at 3 uM after 24 hrs by propidium iodide staining based flow cytometry (reference value: 43.13%); assay type: functional; conditions: Bel-7402
[19] = tested on: Bel-7402; experiment: Induction of apoptosis in human Bel7402 cells assessed as early apoptotic cells at 2 uM after 72 hrs by Annexin V-FITC/propidium iodide staining based flow cytometry (reference value: 6.66%); assay type: functional
[20] = tested on: Bel-7402; experiment: Induction of mitochondrial membrane depolarization in human Bel7402 cells at 2 uM after 72 hrs by JC-1 staining based flow cytometry (reference value: 4.26%); assay type: functional
[21] = Cell cycle arrest in human Bel7402 cells assessed as accumulation at G2 phase at 1 uM after 24 hrs by propidium iodide staining based flow cytometry (reference value: 23.17%); assay type: functional; conditions: Bel-7402
[22] = tested on: Bel-7402; experiment: Induction of apoptosis in human Bel7402 cells assessed as late apoptotic cells at 3 uM after 72 hrs by Annexin V-FITC/propidium iodide staining based flow cytometry (reference value: 2.55%); assay type: functional
[23] = tested on: Bel-7402; experiment: Induction of apoptosis in human Bel7402 cells assessed as increase in caspase-3 expression at 1 to 3 uM after 72 hrs by Western blot analysis; assay type: functional, cell-based; method in brief: as §3
[24] = Induction of apoptosis in human Bel7402 cells assessed as upregulation of Bax expression at 1 to 3 uM after 72 hrs by Western blot analysis; assay type: functional, cell-based; conditions: Bel-7402; method in brief: as §3
[25] = tested on: Bel-7402; experiment: Induction of apoptosis in human Bel7402 cells assessed as live cells at 1 uM after 72 hrs by Annexin V-FITC/propidium iodide staining based flow cytometry (reference value: 88.31%); assay type: functional
[26] = tested on: Bel-7402; experiment: Induction of mitochondrial membrane depolarization in human Bel7402 cells at 3 uM after 72 hrs by JC-1 staining based flow cytometry (reference value: 4.26%); assay type: functional
[27] = tested on: Bel-7402; experiment: Induction of apoptosis in human Bel7402 cells assessed as late apoptotic cells at 1 uM after 72 hrs by Annexin V-FITC/propidium iodide staining based flow cytometry (reference value: 2.55%); assay type: functional
[28] = Cell cycle arrest in human Bel7402 cells assessed as accumulation at G2 phase at 3 uM after 24 hrs by propidium iodide staining based flow cytometry (reference value: 23.17%); assay type: functional; conditions: Bel-7402
[29] = tested on: Bel-7402; experiment: Induction of apoptosis in human Bel7402 cells after 72 hrs by Annexin V-FITC/propidium iodide staining based flow cytometry; assay type: functional, cell-based
[30] = tested on: Bel-7402; experiment: Induction of apoptosis in human Bel7402 cells assessed as live cells at 2 uM after 72 hrs by Annexin V-FITC/propidium iodide staining based flow cytometry (reference value: 88.31%); assay type: functional
[31] = tested on: Bel-7402; experiment: Induction of apoptosis in human Bel7402 cells assessed as down regulation of Bcl-2 expression at 1 to 3 uM after 72 hrs by Western blot analysis; assay type: functional, cell-based; method in brief: as §3
[32] = tested on: Bel-7402; experiment: Induction of apoptosis in human Bel7402 cells assessed as increase in caspase-9 expression at 1 to 3 uM after 72 hrs by Western blot analysis; assay type: functional, cell-based; method in brief: as §3
[33] = tested on: Bel-7402; experiment: Induction of apoptosis in human Bel7402 cells assessed as early apoptotic cells at 3 uM after 72 hrs by Annexin V-FITC/propidium iodide staining based flow cytometry (reference value: 6.66%); assay type: functional
[34] = Cell cycle arrest in human Bel7402 cells assessed as accumulation at S phase at 2 uM after 24 hrs by propidium iodide staining based flow cytometry (reference value: 33.7%); assay type: functional; conditions: Bel-7402
[35] = Cell cycle arrest in human Bel7402 cells assessed as accumulation at S phase at 1 uM after 24 hrs by propidium iodide staining based flow cytometry (reference value: 33.7%); assay type: functional; conditions: Bel-7402
[36] = tested on: Bel-7402; experiment: Induction of apoptosis in human Bel7402 cells assessed as late apoptotic cells at 2 uM after 72 hrs by Annexin V-FITC/propidium iodide staining based flow cytometry (reference value: 2.55%); assay type: functional
[37] = Cell cycle arrest in human Bel7402 cells assessed as accumulation at S phase at 3 uM after 24 hrs by propidium iodide staining based flow cytometry (reference value: 33.7%); assay type: functional; conditions: Bel-7402
[38] = tested on: Bel-7402; experiment: Induction of apoptosis in human Bel7402 cells assessed as necrotic cells at 1 uM after 72 hrs by Annexin V-FITC/propidium iodide staining based flow cytometry (reference value: 2.48%); assay type: functional
[39] = Cell cycle arrest in human Bel7402 cells assessed as accumulation at G2 phase at 2 uM after 24 hrs by propidium iodide staining based flow cytometry (reference value: 23.17%); assay type: functional; conditions: Bel-7402
[40] = tested on: Bel-7402; experiment: Induction of mitochondrial membrane depolarization in human Bel7402 cells after 72 hrs by JC-1 staining based flow cytometry; assay type: functional, cell-based

Compound: CN1c2ccccc2C(=O)N2CCc3c([nH]c4ccccc34)C21 (centres undefined)
IC50 [3]: 1.16 µM
IC50 [4]: 0.98 µM
IC50 [5]: 1.23 µM
IC50 [7]: 0.34 µM

Compound: CN1c2ccccc2C(=O)N2CCc3c(n(CCOc4no[n+]([O-])c4S(=O)(=O)c4ccccc4)c4ccccc34)C21 (centres undefined)
Activity [1]: 78.8 µM
Activity [2]: 77.5 µM
IC50 [3]: 0.02 µM
IC50 [4]: 0.23 µM
IC50 [5]: 0.55 µM
Activity [6]: 18.5 µM
IC50 [7]: 0.02 µM

Compound: CN1c2ccccc2C(=O)N2CCc3c(n(CCCCCCOc4no[n+]([O-])c4S(=O)(=O)c4ccccc4)c4ccccc34)C21 (centres undefined)
Activity [8]: 13.5%
Activity [9]: 40.74%
Activity [10]: Active
Activity [11]: 15.92%
Activity [12]: 6.69%
Activity [1]: 87.3 µM
Activity [13]: 4.74%
Activity [2]: 82.2 µM
Activity [14]: Active
Activity [15]: 44.9%
Activity [16]: Active
Activity [17]: 42.6%
IC50 [3]: 0.07 µM
IC50 [4]: 2.31 µM
Activity [18]: 42.6%
Activity [19]: 20.98%
Activity [20]: 26.57%
Activity [21]: 15.7%
IC50 [5]: 2.1 µM
Activity [22]: 28.2%
Activity [23]: Active
Activity [24]: Active
Activity [25]: 77.63%
Activity [26]: 44.37%
Activity [27]: 3.71%
Activity [28]: 5.9%
Activity [29]: Dose-dependent effect
Activity [30]: 58.88%
Activity [31]: Active
Activity [32]: Active
Activity [33]: 24.37%
Activity [34]: 47.3%
Activity [6]: 26 µM
Activity [35]: 39.3%
Activity [36]: 15.4%
Activity [37]: 51.5%
Activity [38]: 2.73%
Activity [39]: 10%
IC50 [7]: > 100 µM
Activity [40]: Dose-dependent effect

Compound: CN1c2ccccc2C(=O)N2CCc3c(n(CCCOC(=O)CCC(=O)OCCOc4no[n+]([O-])c4S(=O)(=O)c4ccccc4)c4ccccc34)C21 (centres undefined)
Activity [1]: 97.6 µM
Activity [2]: 97 µM
IC50 [3]: 0.06 µM
IC50 [4]: 5.32 µM
IC50 [5]: 4.65 µM
Activity [6]: 18 µM
IC50 [7]: 6.38 µM

Now from value to compound, other results behind:

IC50 [4]: 3.04 µM
Compound: CN1c2ccccc2C(=O)N2CCc3c(n(CCOC(=O)CCC(=O)OCCOc4no[n+]([O-])c4S(=O)(=O)c4ccccc4)c4ccccc34)C21 (centres undefined)
Activity [1]: 93.5 µM
Activity [2]: 88.7 µM
IC50 [3]: 0.02 µM
IC50 [5]: 1.54 µM
Activity [6]: 6.59 µM
IC50 [7]: 17.1 µM

IC50 [4]: 27.9 µM
Compound: O=C(O)CCC(=O)OCCOc1no[n+]([O-])c1S(=O)(=O)c1ccccc1
IC50 [3]: 18 µM
IC50 [5]: 21.4 µM
IC50 [7]: 38.7 µM

IC50 [4]: 24.7 µM
Compound: COC(=O)CCC(=O)OCCOc1no[n+]([O-])c1S(=O)(=O)c1ccccc1
IC50 [3]: 21.4 µM
IC50 [5]: 27.9 µM
IC50 [7]: 43.3 µM

IC50 [4]: > 100 µM
Compound: CN1c2ccccc2C(=O)N2CCc3c(n(CCCCCCO[N+](=O)[O-])c4ccccc34)C21 (centres undefined)
Activity [1]: 100 µM
Activity [2]: 104 µM
IC50 [3]: > 100 µM
IC50 [5]: 28.8 µM
Activity [6]: 16.4 µM
IC50 [7]: > 100 µM

IC50 [4]: 5.85 µM
Compound: CN1c2ccccc2C(=O)N2CCc3c(n(CCCOc4no[n+]([O-])c4S(=O)(=O)c4ccccc4)c4ccccc34)C21 (centres undefined)
Activity [1]: 83.6 µM
Activity [2]: 83.1 µM
IC50 [3]: 0.08 µM
IC50 [5]: 6.21 µM
Activity [6]: 16.4 µM
IC50 [7]: 2.35 µM

IC50 [4]: > 100 µM
Compound: CN1c2ccccc2C(=O)N2CCc3c(n(CCCO[N+](=O)[O-])c4ccccc34)C21 (centres undefined)
Activity [1]: 83.8 µM
Activity [2]: 78.5 µM
IC50 [3]: > 100 µM
IC50 [5]: 12.8 µM
Activity [6]: 19.4 µM
IC50 [7]: > 100 µM

From ChEMBL document CHEMBL3808293, “Antiproliferative activity and apoptosis inducing effects of nitric oxide donating derivatives of evodiamine” (Bioorg Med Chem, 2016)
